Reference: ChEMBL document CHEMBL1134528, “Heterocycle-containing retinoids. Discovery of a novel isoxazole arotinoid possessing potent apoptotic activity in multidrug and drug-induced apoptosis-resistant cells” (J Med Chem, 2001)

Legend:
[1] = system: HL-60; experiment: Effect on monocyte associated antigen CD14 expression in differentiating HL-60 cells; format: functional, Homo sapiens
Outline: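 HL60 cells (2 × 10^5) exposed to each retinoid for 6 days; differentiation scored by May Grunwald-Giemsa-stained cytospin morphology and two-colour direct immunofluorescence flow cytometry with FITC anti-human CD14 and PE anti-human CD11c mouse monoclonals, isotype antibodies as negative controls; value is % antigen-positive cells. Growth in RPMI 1640, 10% FCS, 37 °C, 5% CO2.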

[2] = system: HL-60; experiment: In vitro inhibition of HL60 cell proliferation; format: functional, cell-based; settings: Homo sapiens
[3] = system: HL-60; experiment: In vitro apoptotic activity in HL60 cells; format: functional, cell-based; settings: Homo sapiens
Outline: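 HL60 cells (2 × 10^5 per well, RPMI 1640 + 10% FCS) given increasing drug concentrations for 48 h; apoptosis scored morphologically under fluorescence microscopy after acridine orange/ethidium bromide labelling (chromatin condensation, apoptotic bodies), also by propidium iodide hypotonic-citrate flow cytometry as pre-G0G1 events; AC50 = concentration giving apoptosis in 50% of cells.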

[4] = system: SW 962; experiment: (§1) Percentage efficacy for Beta RARE transactivation in SW962 cells; format: functional, Homo sapiens; set-up: concentration or dose not given beside the values
Outline: (§2)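 SW962 vulvar carcinoma cells (L15 medium, 10% FBS with <8 nM vitamin A) stably carrying RARE-tk-CAT reporter with endogenous receptors, treated 24 h in DMSO; CAT measured by ELISA, normalised to protein, triplicates; fold induction vs DMSO control. Efficacy = fold induction at highest concentration (10 µM) divided by that of 10 µM 9-cis-RA, ×100.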

[5] = system: SW 962; experiment: Potency against beta RARE transactivation in SW962 cells; format: functional, Homo sapiens
Outline: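 Stably transfected SW962 RARE-tk-CAT reporter line treated 24 h with 10^-9 to 10^-5 M compound in DMSO, DMSO vehicle control; CAT protein by ELISA normalised to extract protein, triplicate treatments averaged to give fold RARE induction; EC50, the concentration for half-maximal activation, read from dose–response curves.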

[6] = system: HL-60; experiment: Apoptotic activity in retinoic acid resistant HL60R cells; format: functional, cell-based; settings: Homo sapiens
Outline: (§3)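 Cells were exposed to increasing drug concentrations for 48 h. Apoptosis was scored by fluorescence microscopy after acridine orange/ethidium bromide staining, with chromatin condensation and apoptotic bodies marking apoptotic cells and uniform ethidium staining marking necrosis. AC50 is the concentration inducing apoptosis in 50% of cells.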

[7] = system: K562; experiment: Inhibition of retinoic acid resistant K562 cell proliferation; format: functional, cell-based; settings: Homo sapiens
Outline: (§4)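 Cells at 2 × 10^5 per well in 1 mL complete medium were exposed to increasing concentrations of each drug for 48 h. Viable cells were counted on a hemocytometer with trypan blue exclusion and expressed as percent of control proliferation. IC50 is the concentration giving 50% growth inhibition.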

[8] = system: HL-60; experiment: Inhibition of retinoic acid resistant HL60R cell proliferation; format: functional, cell-based; settings: Homo sapiens; outline: as §4
[9] = system: K562; experiment: Apoptotic activity in retinoic acid resistant K562 cells; format: functional, cell-based; settings: Homo sapiens; outline: as §3
[10] = system: HuT78; experiment: Inhibition of retinoic acid resistant HUT78 cell proliferation; format: functional, cell-based; settings: Homo sapiens; outline: as §4
[11] = system: HuT78; experiment: Apoptotic activity in retinoic acid resistant HUT78 cell lines; format: functional, cell-based; settings: Homo sapiens; outline: as §3
[12] = system: SW 962; experiment: as §1; format: functional, Homo sapiens; outline: as §2

Row | Structure (SMILES) | Activity [1] [%] | IC50 [2] [µM] | AC50 [3] [µM] | Efficacy [4] [%] | Potency [5] [nM] | further results
1 | CC1(C)CCC(C)(C)c2cc(C3=NOC(c4ccc(C(=O)O)cc4)C3)ccc21 (configuration not stated) | 42.8 | 68 | > 100 | 46.5 | 2860 | 
2 | CC1(C)CCC(C)(C)c2cc(-c3cc(-c4ccc(C(=O)O)cc4)no3)ccc21 |  | 1 | 5 | 97.6 | 10000 | AC50 [6]: 4.2 µM; IC50 [7]: 2300 nM; IC50 [8]: 1400 nM; AC50 [9]: 4.8 µM; IC50 [10]: 800 nM; AC50 [11]: 1500 nM
3 | CC1(C)CCC(C)(C)c2cc(C3CC(c4ccc(C(=O)O)cc4)=NO3)ccc21 (configuration not stated) | 32.5 | 75 | > 100 | 26.3 | 961 | 
4 | CC1(C)CCC(C)(C)c2cc(CNc3ccc(C(=O)O)cc3)ccc21 |  | 40 | 70 | 64.5 | 671 | 
5 | CC1(C)CCC(C)(C)c2cc(CNc3ccccc3C(=O)O)ccc21 |  | 49 | 88 |  |  | 
6 | CC1(C)CCC(C)(C)c2cc(COc3ccc(C(=O)O)cc3)ccc21 |  | > 100 | > 100 |  |  | 
7 | CC1(C)CCC(C)(C)c2cc(CNc3cccc(C(=O)O)c3)ccc21 |  | 60 | 99 |  |  | 
8 | CN(Cc1ccc2c(c1)C(C)(C)CCC2(C)C)c1ccc(C(=O)O)cc1 |  | 58 | 95 |  |  | 
9 | CC1(C)CCC(C)(C)c2cc(-c3cc(-c4ccc(C(=O)O)cc4)on3)ccc21 | 38.6 | 80 | > 100 | 48 | 129 | 
10 | CC1=C(/C=C/C(C)=C\C=C\C(C)=C\C(=O)O)C(C)(C)CCC1 [ALITRETINOIN] |  |  |  |  | 16.9 | Efficacy [12]: 100%
11 | CC1=C(/C=C/C(C)=C/C=C/C(C)=C/C(=O)O)C(C)(C)CCC1 [TRETINOIN] | 0 | 18 | > 100 |  |  | 
